Measurements published in ChEMBL document CHEMBL1153534, “Design and synthesis of androgen receptor antagonists with bulky side chains for overcoming antiandrogen resistance” (J Med Chem, 2009).
Numbering of substitutions follows the chain as printed. Active and inactive are the calls of the source.

Experiments:
Conditions in all cases: PC-3
[1] = molecular target: T1, Androgen receptor (Homo sapiens) (UniProt P10275); test: Activity in human PC3 cells expressing wild-type androgen receptor assessed as ARE-dependent transactivation at 0.1 uM after 24 hrs by luciferase reporter gene assay in absence of DHT; type: cell-based
T1 sequence (whole entry): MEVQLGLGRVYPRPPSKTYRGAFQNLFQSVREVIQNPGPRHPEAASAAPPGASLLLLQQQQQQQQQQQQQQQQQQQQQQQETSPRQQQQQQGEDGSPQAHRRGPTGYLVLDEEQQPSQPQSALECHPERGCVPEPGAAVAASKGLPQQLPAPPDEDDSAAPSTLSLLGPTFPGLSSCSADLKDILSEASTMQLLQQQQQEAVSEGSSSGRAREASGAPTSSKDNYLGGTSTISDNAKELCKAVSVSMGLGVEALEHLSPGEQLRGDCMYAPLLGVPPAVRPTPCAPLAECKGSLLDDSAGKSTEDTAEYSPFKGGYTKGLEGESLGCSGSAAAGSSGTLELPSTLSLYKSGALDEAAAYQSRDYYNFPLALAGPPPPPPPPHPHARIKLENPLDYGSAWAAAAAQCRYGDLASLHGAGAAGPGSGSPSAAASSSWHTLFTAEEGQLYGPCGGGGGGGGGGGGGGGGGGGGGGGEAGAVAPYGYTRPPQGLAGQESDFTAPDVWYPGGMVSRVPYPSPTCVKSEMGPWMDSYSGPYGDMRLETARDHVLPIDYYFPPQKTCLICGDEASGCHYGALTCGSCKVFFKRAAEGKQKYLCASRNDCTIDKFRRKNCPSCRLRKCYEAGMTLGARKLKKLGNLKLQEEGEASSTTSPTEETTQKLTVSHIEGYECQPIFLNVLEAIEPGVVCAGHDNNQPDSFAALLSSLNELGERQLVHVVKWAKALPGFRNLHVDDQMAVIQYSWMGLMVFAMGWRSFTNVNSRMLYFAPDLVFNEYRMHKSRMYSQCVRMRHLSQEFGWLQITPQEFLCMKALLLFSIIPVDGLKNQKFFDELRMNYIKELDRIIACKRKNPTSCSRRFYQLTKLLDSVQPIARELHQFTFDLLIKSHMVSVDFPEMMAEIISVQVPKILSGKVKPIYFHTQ
Outline: (§1)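 PC-3 cells, which lack endogenous AR, transiently transfected with plasmids expressing human AR (WT, T877A, W741C or H874Y) plus an ARE-driven MMTV-luc reporter. Cells were treated with or without 0.1 nM DHT. Firefly luciferase was standardized to a Renilla control and normalized to the 0.1 nM DHT signal. Mean ± sd.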

[2] = tested on: T2, Androgen receptor (Homo sapiens), P10275 [W742C]; test: Activity in human PC3 cells expressing androgen receptor W741C mutant assessed as ARE-dependent transactivation at 0.1 uM after 24 hrs by luciferase reporter gene assay in absence of DHT; type: cell-based; outline: as §1
T2 sequence (whole entry): T1 sequence (whole entry) with W742C

[3] = molecular target: T3, Progesterone receptor (Homo sapiens) (UniProt P06401); test: Antagonist activity at human PR B-form expressed in human PC3 cells assessed as inhibition of R5020-induced transactivation at 0.1 uM after 24 hrs by luciferase reporter gene assay; type: functional, cell-based
T3 sequence (whole entry): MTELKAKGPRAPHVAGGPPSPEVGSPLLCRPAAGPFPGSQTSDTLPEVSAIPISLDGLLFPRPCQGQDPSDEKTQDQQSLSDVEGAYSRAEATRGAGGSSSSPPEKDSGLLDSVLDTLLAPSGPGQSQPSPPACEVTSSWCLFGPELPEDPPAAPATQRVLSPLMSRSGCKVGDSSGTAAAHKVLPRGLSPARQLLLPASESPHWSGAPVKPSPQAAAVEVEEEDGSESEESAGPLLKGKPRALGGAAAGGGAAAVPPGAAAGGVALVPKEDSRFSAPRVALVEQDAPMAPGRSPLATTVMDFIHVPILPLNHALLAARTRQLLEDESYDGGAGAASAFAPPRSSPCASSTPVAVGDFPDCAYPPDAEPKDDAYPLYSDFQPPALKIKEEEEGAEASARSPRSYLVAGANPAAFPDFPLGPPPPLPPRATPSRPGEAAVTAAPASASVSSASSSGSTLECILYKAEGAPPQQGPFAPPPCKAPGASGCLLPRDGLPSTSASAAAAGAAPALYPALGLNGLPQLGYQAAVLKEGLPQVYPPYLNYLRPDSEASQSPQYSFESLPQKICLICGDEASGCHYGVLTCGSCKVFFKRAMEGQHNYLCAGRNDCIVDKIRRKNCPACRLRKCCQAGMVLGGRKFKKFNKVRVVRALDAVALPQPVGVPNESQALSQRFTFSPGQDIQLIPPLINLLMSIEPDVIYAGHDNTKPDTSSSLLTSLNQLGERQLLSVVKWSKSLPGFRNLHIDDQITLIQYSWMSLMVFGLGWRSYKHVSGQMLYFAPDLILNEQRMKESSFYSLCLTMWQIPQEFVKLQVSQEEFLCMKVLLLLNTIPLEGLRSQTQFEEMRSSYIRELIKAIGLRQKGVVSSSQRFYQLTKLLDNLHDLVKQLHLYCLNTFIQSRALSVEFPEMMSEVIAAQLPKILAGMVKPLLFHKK
Outline: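 PC-3 cells carrying a luciferase reporter for transactivation by the human PR B form. Antagonist mode used 10 nM R5020 as the agonist. Agonist mode ran in the absence of R5020. Luciferase read-out.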

Measured: Activity

COc1cc(/C=C(\C(=O)/C=C/C2=C(C)CCCC2(C)C)C(=O)/C=C/c2ccc(O)c(OC)c2)ccc1O
inactive: all assays above
